Assay results gathered from unrelated publications.
Lines come from different studies, so protocols differ.

The AUC(0-inf) of `COc1ccc(F)cc1C(=O)NCc1ccc(-c2nn([C@@H](C)C(F)(F)F)c(N)c2C(N)=O)cc1` is reported as 105000 ng·h/mL (male human, plasma; oral, 200 mg, single dose).
The viability of `CC(C)C[C@H](NC(=O)[C@H](Cc1ccccc1)NC(=O)c1cnccn1)B(O)O` is reported as 102% (CHP-212; cell growth or viability, SRB; 4.572 nM).
The AUC(0-t) of `COc1ccc2c(c1)CN(C(=O)CCN1CCC(Cc3ccccc3)CC1)CC[S@@+]2[O-]` is reported as 45.2 ng·h/mL (male human, plasma; intravenous, 0.01 mg/kg, healthy volunteers).
The AUC(0-t) of `CC(C)n1c(C2CCNCC2)nc2c([N+](=O)[O-])c(Br)c(Br)cc21` is reported as 952 ng·h/mL (human, plasma; oral, 100 mg, patients).
For `O=C(O)COc1cccc(-c2nc(Nc3ccc4[nH]ncc4c3)c3ccccc3n2)c1`, the IC50 was 15.9 µM (Organic anion transporter 3 (SLC22A8, Homo sapiens, UniProt Q8TCC7); transporter uptake, inhibitor, radiometric).
With `CNC(=O)c1cc(Oc2ccc(NC(=O)Nc3ccc(Cl)c(C(F)(F)F)c3)cc2)ccn1` the viability was 86.2% (WISH; cell growth or viability, MTT; 3.125 µM, 24 h).
`CC(=O)N(C)[C@H]1CCN(C(=O)c2cnc3c(c2)C[C@](C)(c2ccc(F)cc2)N3)C1` has an AUC(0-t) of 3.63 µM·h (male human, plasma; oral, 30 mg, multiple doses, once daily, steady state).
For `O=C(COc1ccc(Cl)cc1)NC12CC(c3nnc([C@H]4C[C@@H](OC(F)(F)F)C4)o3)(C1)C2`, the AUC was 296 µM·h (human, plasma; oral, 260 mg, multiple doses, once daily, steady state, healthy volunteers).
For `CC(=O)O[C@H]1C(=O)[C@@]2(C)[C@H]([C@H](OC(=O)c3ccccc3)[C@]3(O)C[C@H](OC(=O)[C@H](O)[C@@H](NC(=O)c4ccccc4)c4ccccc4)C(C)=C1C3(C)C)[C@]1(OC(C)=O)CO[C@@H]1C[C@@H]2O`, the viability was 89.8% (CHP-212; cell growth or viability, SRB; 1.524 nM).
The concentration of `NCc1cc2c(cc1F)C(=O)N(C1CCC(=O)NC1=O)C2` (stereo not shown) is reported as 1.07 ng/mL (male cynomolgus monkey, plasma; oral, 0.3 mg/kg, 2 h).
